# Assay results published in PMC4269301 (International journal of peptide research and therapeutics, 2014).
# Square brackets hold non-standard residues; d marks the D form. Ends that are not written are not given here. Nle = CCCC[C@H](N)C(=O)O
# T1: GRK2 (Homo sapiens, UniProt P25098, S670A)
# T1 sequence (P25098 1-689 S670A): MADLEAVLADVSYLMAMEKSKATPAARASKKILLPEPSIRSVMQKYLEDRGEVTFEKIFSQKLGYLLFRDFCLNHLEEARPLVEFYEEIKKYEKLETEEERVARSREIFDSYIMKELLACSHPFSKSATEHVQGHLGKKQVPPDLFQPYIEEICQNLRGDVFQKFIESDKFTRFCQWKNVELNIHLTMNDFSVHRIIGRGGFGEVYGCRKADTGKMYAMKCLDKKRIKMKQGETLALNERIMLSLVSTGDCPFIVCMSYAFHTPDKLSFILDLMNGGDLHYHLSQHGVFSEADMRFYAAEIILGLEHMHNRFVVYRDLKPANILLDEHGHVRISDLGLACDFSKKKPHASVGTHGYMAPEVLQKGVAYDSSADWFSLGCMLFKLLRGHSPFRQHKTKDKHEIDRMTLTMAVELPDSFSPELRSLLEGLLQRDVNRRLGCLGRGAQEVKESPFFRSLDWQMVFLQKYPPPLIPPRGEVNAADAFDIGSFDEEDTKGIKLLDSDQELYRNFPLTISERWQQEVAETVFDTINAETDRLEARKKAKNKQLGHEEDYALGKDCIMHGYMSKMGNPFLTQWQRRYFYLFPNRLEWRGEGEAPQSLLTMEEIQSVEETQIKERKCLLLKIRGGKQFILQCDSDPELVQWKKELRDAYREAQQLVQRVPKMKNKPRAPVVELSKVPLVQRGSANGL
# T2: GRK7 (Homo sapiens, UniProt Q8WTQ7)
# T2 sequence (Q8WTQ7 1-553): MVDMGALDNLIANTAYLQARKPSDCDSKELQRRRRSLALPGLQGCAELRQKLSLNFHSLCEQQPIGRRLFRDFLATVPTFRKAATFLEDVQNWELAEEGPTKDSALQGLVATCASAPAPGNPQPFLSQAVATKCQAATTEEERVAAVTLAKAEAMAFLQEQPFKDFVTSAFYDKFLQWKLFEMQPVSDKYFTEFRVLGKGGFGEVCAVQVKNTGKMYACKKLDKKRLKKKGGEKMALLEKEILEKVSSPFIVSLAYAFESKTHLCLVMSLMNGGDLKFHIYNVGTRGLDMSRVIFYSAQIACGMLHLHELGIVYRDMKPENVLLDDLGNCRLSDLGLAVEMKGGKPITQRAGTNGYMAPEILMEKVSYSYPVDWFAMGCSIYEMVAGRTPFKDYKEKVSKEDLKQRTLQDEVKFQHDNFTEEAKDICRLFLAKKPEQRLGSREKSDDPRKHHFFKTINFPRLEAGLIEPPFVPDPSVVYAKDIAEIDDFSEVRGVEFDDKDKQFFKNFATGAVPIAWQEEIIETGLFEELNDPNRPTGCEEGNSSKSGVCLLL
# Legend:
# [1] = molecular target: T3, GRK5 (Homo sapiens, UniProt P34947); assay: GRK5 phosphorylation of light-activated rhodopsin; format: biochemical; conditions: for Inhibition of GRK5 phosphorylation of rhodopsin: peptides 10, 30 and 100 μM, four or more experiments in duplicate; for % Inhibition (100 μM) of GRK5 phosphorylation of rhodopsin: 100 μM peptide, 0.5 μM light-activated rhodopsin, 100 μM ATP, 5 min
# T3 sequence (P34947 whole entry): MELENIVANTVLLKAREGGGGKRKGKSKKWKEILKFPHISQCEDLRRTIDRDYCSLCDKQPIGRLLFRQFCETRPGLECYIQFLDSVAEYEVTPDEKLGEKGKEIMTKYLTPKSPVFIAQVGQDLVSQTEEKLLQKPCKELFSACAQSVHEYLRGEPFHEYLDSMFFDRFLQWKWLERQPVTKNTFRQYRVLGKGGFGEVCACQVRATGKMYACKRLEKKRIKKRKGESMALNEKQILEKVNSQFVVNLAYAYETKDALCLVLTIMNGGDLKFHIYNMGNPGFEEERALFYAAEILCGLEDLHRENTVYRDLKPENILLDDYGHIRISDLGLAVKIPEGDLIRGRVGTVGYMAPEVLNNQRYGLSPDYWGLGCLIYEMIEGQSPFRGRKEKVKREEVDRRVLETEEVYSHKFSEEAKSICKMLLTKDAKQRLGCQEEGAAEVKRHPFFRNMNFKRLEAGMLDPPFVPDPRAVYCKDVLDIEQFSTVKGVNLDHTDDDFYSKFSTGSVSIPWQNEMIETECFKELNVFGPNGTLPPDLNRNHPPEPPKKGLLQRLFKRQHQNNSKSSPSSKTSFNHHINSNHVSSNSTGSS
# [2] = molecular target: T1, GRK2; assay: GRK2 phosphorylation of light-activated rhodopsin; format: biochemical; conditions: peptides 10, 30 and 100 μM; four or more experiments in duplicate
# Outline: (§1)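 Light-activated (475 nm, 30 s) rhodopsin, 0.5 μM, from urea-stripped bovine ROS. Kinase was purified GRK2 (His₆, S670A, Sf9/baculovirus, Ni-IMAC) or N-terminal His₆ full-length human GRK6, at 10–100 nM. Buffer: 20 mM Tris pH 7.5, 10 mM MgCl₂, 1 mM EDTA, 100 μM [γ³²P]ATP; peptides in DMSO (2–4 %). Ran 5 min, then SDS-PAGE and autoradiography. ≥4 experiments in duplicate, % of control.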
# [3] = tested on: GRK6; assay: GRK6 phosphorylation of light-activated rhodopsin; format: biochemical, human; conditions: peptides 10, 30 and 100 μM; four or more experiments in duplicate
# Outline: as §1
# [4] = molecular target: T2, GRK7; assay: GRK7 phosphorylation of light-activated rhodopsin; format: biochemical; conditions: for Inhibition of GRK7 phosphorylation of rhodopsin: peptides 10, 30 and 100 μM, four or more experiments in duplicate
# Outline: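 Substrate is urea-stripped bovine rod outer segment rhodopsin (0.5 μM in reaction buffer; 0.5–4 μM per legend), light-activated at 475 nm for 30 s. Peptides are dissolved in DMSO (2–4% final) and quantified by A280. Results are normalised to the no-peptide control as mean ± SEM.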
# [5] = molecular target: T1, GRK2; assay: GRK2 phosphorylation of tubulin; format: biochemical
# Outline: (§2)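 Bovine brain tubulin 500 nM with 100 nM GRK2 (His₆, S670A, Sf9-expressed) or human His₆-GRK5; 20 mM Tris pH 7.5, 1 mM EDTA, 10 mM MgCl₂, 5 μM DTT, 100 μM [γ³²P]ATP; 60 min, 30 °C. 12 % SDS-PAGE; ³²P-tubulin counted from excised bands or by autoradiogram densitometry. Mean ± SEM, ≥4 experiments in duplicate, % of control; one-way ANOVA.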
# [6] = molecular target: T3, GRK5; assay: GRK5 phosphorylation of tubulin; format: biochemical
# Outline: as §2
# [7] = molecular target: Human His6-tagged GRK5 (human) (UniProt P34947)
# Sequence of Human His6-tagged GRK5 (human) (P34947 whole entry): as above
# [8] = molecular target: Human His6-tagged GRK5 (human) (UniProt P34947); remark: listed apart in the source
# [9] = molecular target: light-activated rhodopsin in urea-stripped bovine rod outer segments (bovine) (UniProt P02699)
# Sequence of light-activated rhodopsin in urea-stripped bovine rod outer segments (bovine) (P02699 whole entry): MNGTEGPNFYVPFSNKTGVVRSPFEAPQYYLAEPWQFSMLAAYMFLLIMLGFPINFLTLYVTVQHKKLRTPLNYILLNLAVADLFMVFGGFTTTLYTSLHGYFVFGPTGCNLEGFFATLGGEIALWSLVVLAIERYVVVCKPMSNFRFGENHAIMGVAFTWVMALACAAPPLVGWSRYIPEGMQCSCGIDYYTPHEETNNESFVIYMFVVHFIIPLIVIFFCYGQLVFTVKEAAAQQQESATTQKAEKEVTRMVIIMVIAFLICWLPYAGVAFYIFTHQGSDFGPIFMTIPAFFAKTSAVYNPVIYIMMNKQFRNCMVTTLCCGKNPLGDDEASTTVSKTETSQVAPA
molecule,measurement,setting,value
Ac-PIGRLLFRQFC-NH2 [α3],Inhibition of GRK5 phosphorylation of rhodopsin,[1],inhibited
same,Inhibition of GRK2 phosphorylation of rhodopsin,[2],inhibited
same,Inhibition of GRK6 phosphorylation of rhodopsin,[3],little activity
same,Inhibition of GRK7 phosphorylation of rhodopsin,[4],inhibited
same,IC50,[5],~30 µM
same,% inhibition of GRK2 phosphorylation of tubulin,"[5]; 100 μM peptide, 0.5 μM tubulin, 100 nM GRK2, 60 min, 30 °C",60–80%
same,IC50,[6],~30 µM
same,% inhibition of GRK5 phosphorylation of tubulin,"[6]; 100 μM peptide, 0.5 μM tubulin, 100 nM GRK5, 60 min, 30 °C",60–80%
Ac-S[Nle]AFDRFLQWKWLER-NH2 [Peptide F166A],% Inhibition (100 μM) of GRK5 phosphorylation of rhodopsin,[1],42%
Ac-S[Nle]FFDRFLQAKWLER-NH2 [Peptide W173A],% Inhibition (100 μM) of GRK5 phosphorylation of rhodopsin,[1],~26%
Ac-S[Nle]FFDRFLQWK-NH2 [Peptide T4],% Inhibition (100 μM) of GRK5 phosphorylation of rhodopsin,[1],72%
Ac-S[Nle]FFDRFLQWKWAER-NH2 [Peptide L176A],% Inhibition (100 μM) of GRK5 phosphorylation of rhodopsin,[1],74%
MELENIVANTVLLKAR-NH2 [N-Ter],IC50,[1],5 to 10 µM
same,Inhibition of GRK5 phosphorylation of rhodopsin,[1],reasonably potent inhibitor
same,Inhibition of GRK2 phosphorylation of rhodopsin,[2],less potent inhibitor
same,Inhibition of GRK6 phosphorylation of rhodopsin,[3],less potent inhibitor
same,IC50,[4],5 to 10 µM
same,Inhibition of GRK7 phosphorylation of rhodopsin,[4],reasonably potent inhibitor
same,"Effect on GRK2 phosphorylation of tubulin, basal activity","[5]; 0.5 μM tubulin, 60 min, 30 °C",no significant effect
same,"Effect on GRK5 phosphorylation of tubulin, basal activity","[6]; 0.5 μM tubulin, 60 min, 30 °C",no significant effect
α9 (164–178) peptide of GRK5,GRK5 phosphorylation of light-activated rhodopsin: IC50 of inhibition,[7],15.9 µM
Ac-PIGRLLFRQFC-NH2 [α3 (61–71) peptide of GRK5],GRK5 phosphorylation of tubulin: IC50 of inhibition,[8],30 µM
Ac-ILENLKDCGLF-NH2 [Gα transducin C-tail peptide TCT (340–350) K341L],GRK5 phosphorylation of light-activated rhodopsin: IC50 of inhibition,[9],10 µM
